Our source for the inhibition, IC50 and ED50 values is ChEMBL document CHEMBL1833903, “Isomeric acetoxy analogs of celecoxib and their evaluation as cyclooxygenase inhibitors” (Bioorg Med Chem Lett, 2011).

In assay [1] the test system is Rattus norvegicus. Description: Antiinflammatory activity in rat assessed as inhibition of carrageenan-induced hind paw edema at 50 mg/kg, po measured after 3 hrs post dose. The format is functional, organism-based. Also noted: dose 50 mg/kg. In outline: (§1)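 Male Sprague-Dawley rats; paw edema induced with carrageenan; test compound given orally at the stated dose. Edema inhibition read 3 h after dosing, as a mean of n = 4. ED50 values were derived where determined.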

In assay [2] the target is T1, Prostaglandin G/H synthase 1 (Ovis aries, UniProt P05979).
T1 sequence (P05979 whole entry): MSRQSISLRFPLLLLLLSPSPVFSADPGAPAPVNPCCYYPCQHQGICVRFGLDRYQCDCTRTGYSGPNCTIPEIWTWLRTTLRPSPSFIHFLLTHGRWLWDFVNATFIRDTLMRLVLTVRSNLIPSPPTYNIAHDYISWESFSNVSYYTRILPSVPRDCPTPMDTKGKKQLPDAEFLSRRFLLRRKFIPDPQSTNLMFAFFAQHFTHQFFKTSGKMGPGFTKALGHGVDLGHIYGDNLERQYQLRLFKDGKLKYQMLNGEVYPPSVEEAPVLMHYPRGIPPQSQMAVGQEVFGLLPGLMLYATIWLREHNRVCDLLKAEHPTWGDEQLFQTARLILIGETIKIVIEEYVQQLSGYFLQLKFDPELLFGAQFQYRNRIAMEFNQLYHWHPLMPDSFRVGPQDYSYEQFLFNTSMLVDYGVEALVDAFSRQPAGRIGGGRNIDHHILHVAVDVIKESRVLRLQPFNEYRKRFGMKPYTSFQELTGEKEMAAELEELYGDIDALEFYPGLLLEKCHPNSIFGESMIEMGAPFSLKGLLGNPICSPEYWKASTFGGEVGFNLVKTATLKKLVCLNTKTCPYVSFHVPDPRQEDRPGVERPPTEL
Description: Inhibition of ovine COX1 by enzyme immuno assay.

Assay [3] deals with Rattus norvegicus. The experiment in a line: Antiinflammatory activity in rat assessed as inhibition of carrageenan-induced hind paw edema at 10 mg/kg, po measured after 3 hrs post dose. Also noted: dose 10 mg/kg. The class given is functional, organism-based. Summed up: as §1
For assay [4], the system named is Rattus norvegicus. The experiment in a line: Antiinflammatory activity in po dosed rat assessed as inhibition of carrageenan-induced hind paw edema measured after 3 hrs post dose. The format is functional. Summed up:
as §1
On the technique in general: In the carrageenan paw model, swelling and tenderness develop within hours.

Calls of active or inactive are those of the source. No cut-off for these calls is given here.

As to `CC(=O)Oc1ccc(-c2cc(C(F)(F)F)nn2-c2ccc(S(N)(=O)=O)cc2)cc1`, in the assay with Rattus norvegicus [1], the inhibition result is “inactive”. In assay [2], this compound showed an IC50 above 100 µM.

As to `CC(=O)Oc1cc(-c2cc(C(F)(F)F)nn2-c2ccc(S(C)(=O)=O)cc2)ccc1C`, in the assay on Rattus norvegicus [3], the inhibition entry is “inactive”.

Consider `CC(=O)Oc1cccc(-c2cc(C(F)(F)F)nn2-c2ccc(S(N)(=O)=O)cc2)c1`, for which the IC50 in assay [2] is above 100 µM.

In the case of `CC(=O)Oc1cc(F)ccc1-c1cc(C(F)(F)F)nn1-c1ccc(S(C)(=O)=O)cc1`, the IC50 in assay [2] is above 100 µM.

For the compound `CC(=O)Oc1cc(-c2cc(C(F)(F)F)nn2-c2ccc(S(N)(=O)=O)cc2)ccc1C`, the inhibition result with Rattus norvegicus [1] was “inactive”. Further, the IC50 in assay [2] is above 100 µM.

Turning to `CC(=O)Oc1ccc(-c2cc(C(F)(F)F)nn2-c2ccc(S(C)(=O)=O)cc2)cc1`, the IC50 in assay [2] was 80.3 µM.

In the case of `CC(C)Cc1ccc(C(C)C(=O)O)cc1` (centres undefined) [IBUPROFEN], in the assay on Rattus norvegicus [4], the ED50 was determined as 67.4 mg/kg.

In the case of `CC(=O)Oc1cc(C)ccc1-c1cc(C(F)(F)F)nn1-c1ccc(S(C)(=O)=O)cc1`, in assay [2], the concentration for half-maximal inhibition (IC50) is above 100 µM.

In assay [2], `CC(=O)Oc1ccccc1-c1cc(C(F)(F)F)nn1-c1ccc(S(N)(=O)=O)cc1` returned a 50% inhibitory concentration (IC50) above 100 µM.

For `CC(=O)Oc1cccc(-c2cc(C(F)(F)F)nn2-c2ccc(S(C)(=O)=O)cc2)c1`, the IC50 in assay [2] is above 100 µM.

`Cc1ccc(-c2cc(C(F)(F)F)nn2-c2ccc(S(N)(=O)=O)cc2)c(O)c1` displayed an IC50 in assay [2] of 36 µM. For the same compound, the inhibition result with Rattus norvegicus [3] is “inactive”.

`CC(=O)Oc1cc(F)ccc1-c1cc(C(F)(F)F)nn1-c1ccc(S(N)(=O)=O)cc1`: in the assay with Rattus norvegicus [4] (Rattus norvegicus, po, 3 h, read-out: ED50), the median effective dose (ED50) is 42.3 mg/kg. Besides, the 50% inhibitory concentration (IC50) in assay [2] came out at 0.7 µM.

Turning to `CC(=O)Oc1ccccc1C(=O)O` [ASPIRIN], the ED50 in the assay with Rattus norvegicus [4] came out at 129 mg/kg.

On to `CC(=O)Oc1cc(C)ccc1-c1cc(C(F)(F)F)nn1-c1ccc(S(N)(=O)=O)cc1`, for which, in the assay on Rattus norvegicus [1], the inhibition result was “inactive”. The same compound had an IC50 in assay [2] above 100 µM.

By IC50 is commonly meant the concentration needed to halve the response being measured. High values mean weaker potency in that assay, low ones greater potency in that assay. As a reminder, the ED50 is the dose at which the effect has come halfway, by size or by number of responders.
